Screening results from PubChem BioAssay.
Diaphorase act = diaphorase activation or chemical reduction counter-screen | Diaphorase/resazurin coupled assay, resorufin fluorescence, 16 min; hits give high values; 1 = vehicle wells, 0 = NADH-free wells | activation factor at 20 µM | 0.005% of 190,000 active;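 active means diaphorase activity raised at least twofold by the compound at 20 µM; inactive means activation factor below 2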
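Material: Purified diaphorase enzyme from Clostridium kluyveri | Buffer or medium: 50 mM HEPES pH 7.4 with 4.542 mM MgCl2, 0.005% Tween 20 | Times: 16 min enzyme reaction, ambient temperature | Signal: Red resorufin fluorescence at 544/590 nm excitation/emission | Measure: Increased resorufin signal from activators or reducing compounds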
Diaphorase inh = inhibits diaphorase or chemically oxidizes, flagging diaphorase assay artifacts; 0.69% of 190,000 active; AID 1217; inhibition, % at 20 µM; diaphorase resazurin-to-resorufin fluorescence, NADH, 16 min; bacterial (C. kluyveri) enzyme, not human;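 active means primary screen inhibition at 20 µM above a set limit, cut at about 50% in these data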;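 further: plate controls were DMSO with full reaction for no effect and wells lacking NADH for full effect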
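material = Clostridium kluyveri diaphorase enzyme | amount = 0.14 U/mL diaphorase, enzyme working solution | schedule = incubation 16 min, room temperature | detection = fluorescence of resorufin formed from resazurin, Ex 544/Em 590 nm | benchmarks = positive control minus NADH, DMSO neutral control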
G6PDH counter = L. mesenteroides G6PDH inhibition counter-screen | Purified L. mesenteroides G6PDH, diaphorase/resazurin coupled fluorescence, 45 min | 0.12% of 200,000 active | inhibition, % at 5 µM
PfGluPho inh = PfG6PD (Plasmodium falciparum) enzyme inhibition; PfGluPho enzyme, NADPH resazurin-diaphorase fluorescence; inhibition, % at 20 µM; 0.78% of 350,000 active; AID 504690;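 active means inhibition reaching at least a set limit at 20 µM in the primary screen, cut at about 59% in these data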;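 further: 0% = DMSO wells with substrate and 100% = DMSO wells lacking glucose-6-phosphate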
L major viab = Leishmania major promastigote growth inhibition | Leishmania major promastigotes, resazurin fluorescence viability | inhibition, % at 10 µM | 9% of 200,000 active | AID 1063;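 further: promastigotes grown with compound for 44 hours at 28 °C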
DTT redox prof = compounds producing H2O2 with reducing agent – biochemical, NIH compound library profiling, artefact control for MLSCN library redox annotation, primary screen; DTT-dependent redox cycling H2O2, phenol red/HRP absorbance; 100% = 100 µM peroxide control, 0% = buffer; activation, % at 10 µM; 0.03% of 200,000 active; AID 878;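 active means activation of at least 50% relative to the plate's high and low controls in the primary single-dose screen; inactive means activation below 50%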;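 further: compound incubated with DTT at 0.8 mM final as the reducing agent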
L major 1uM = inhibitors of Leishmania major promastigote growth, repeat at 1 uM; shares compounds with L major viab; L. major promastigote growth, resazurin fluorescence, 48 h; inhibition, % at 1 µM; 13% of 1,100 active; AID 1258;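 active means inhibition above about 50% in both repeat tests, limit read from the data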
Numbers without * were called inactive. Many of the other results were omitted from the sample, so hits are more common in it than they were. Unless noted, no stated cut-off is given here; in the data, active means inhibition above about 50%; inactive means the rest.

Screening CCC1Oc2ccccc2N(CC(=O)NC2CCCC2)C1=O (stereo not given) returned PfGluPho inh -9.
Screening COc1ccc(NC(=O)CSc2ccc3ccccc3c2)cc1S(=O)(=O)N1CCCCC1 returned Diaphorase act 0.8, Diaphorase inh 23, G6PDH counter 0, PfGluPho inh -1, L major viab 19 and DTT redox prof 1.
`Clc1ccc2[nH]cc(-c3nnnn3-c3ccc4ccccc4c3)c2c1` gave Diaphorase act 0.8, Diaphorase inh 18, G6PDH counter -50, PfGluPho inh 12, L major viab 99*, DTT redox prof -3 and L major 1uM 86*.
Screening CC(=O)c1ccc(OCC(C)Oc2ccc(C#N)cc2)cc1 (stereo not given) returned PfGluPho inh -2.
COc1ccc(NC2=Nc3ccccc3N3C2=Nc2c(c(C)nn2-c2ccc(C)cc2)C3c2cccnc2)cc1 (stereo not given) was read as Diaphorase act 0.7, Diaphorase inh 31, G6PDH counter 7, PfGluPho inh 19, L major viab 3 and DTT redox prof 2.
`Cc1ccc(N=Nc2cc(C)ccc2O)c(C)c1` gave PfGluPho inh 17.
Cc1cccc(NS(=O)(=O)c2cc(C(=O)N3CCCCCC3)ccc2C)c1 was read as PfGluPho inh -4.
CN(C)CCNc1c2c(c(C#N)c3nc4ccccc4n13)CCCC2 was read as Diaphorase act 0.8, Diaphorase inh 16, G6PDH counter 6, PfGluPho inh -7, L major viab 54*, DTT redox prof 2 and L major 1uM -16.
Screening OC(COc1ccc(Cl)cc1)CN1CCN(c2ccccn2)CC1 (stereo not given) returned PfGluPho inh 8.
Cc1ccc(-c2ocnc2C(=O)Nc2nc(C)cs2)cc1 was read as PfGluPho inh -6.
`CC(OC(=O)Cc1ccc(F)cc1)C(=O)NCc1ccc2c(c1)OCO2` (stereo not given) gave PfGluPho inh -3.
CC(C)N=C(NS(=O)(=O)c1ccccc1)C(Cl)(Cl)Cl was read as Diaphorase act 1, Diaphorase inh 0, G6PDH counter 17, PfGluPho inh 13, L major viab 85*, DTT redox prof 0 and L major 1uM inconclusive.
CCc1ccccc1NC(=O)CSc1nnc(-c2cc(C)[nH]n2)n1N was read as PfGluPho inh 2.
CCN=C1S/C(=C\c2ccc(N3CCOCC3)cc2C)C(=O)N1CC was read as Diaphorase act 1, Diaphorase inh 4, G6PDH counter 5, PfGluPho inh 12, L major viab 69*, DTT redox prof 0 and L major 1uM -17.
For COc1cc(CNCc2cc(OC)c(OC)c(OC)c2)cc(OC)c1 the results were PfGluPho inh -16.
`CC(C)(C)NC(=O)c1cccc(NC(=O)c2cccc(O)c2)c1` gave Diaphorase act 0.9, Diaphorase inh 11, G6PDH counter -3, PfGluPho inh 2, L major viab 9 and DTT redox prof 2.
`O=C1NCC(c2ccccc2)C1C(=O)N/N=C\c1ccc(-c2ccc(Cl)c(Cl)c2)o1` (stereo not given) gave Diaphorase act 0.8, Diaphorase inh 22, G6PDH counter 1, PfGluPho inh 5, L major viab 59*, DTT redox prof 1 and L major 1uM -11.
Cc1nc2cc(OCc3cc(C(=O)NC(C)c4cnn(C)c4)no3)ccc2s1 (stereo not given) was read as PfGluPho inh -9.
Screening O=C(c1cn(-c2ccccc2)nc1-c1ccc(Cl)s1)N1CCOCC1 returned Diaphorase act 0.8, Diaphorase inh 20, G6PDH counter 4, PfGluPho inh 4, L major viab 64*, DTT redox prof 0 and L major 1uM -14.
For COc1ccc(NC(=O)CSCC(=O)NC2(C)CCS(=O)(=O)C2)cc1 (stereo not given) the results were PfGluPho inh -9.
`CCn1c2ccccc2c2cc(/C(C)=N/O)ccc21` gave Diaphorase act 0.8, Diaphorase inh 18, G6PDH counter -3, PfGluPho inh 6, L major viab 69*, DTT redox prof -8 and L major 1uM -15.
Cn1c(-c2ccc(C=O)s2)nc2c3ccccc3c3ccccc3c21 was read as Diaphorase act 0.8, Diaphorase inh 17, G6PDH counter 18, PfGluPho inh 43, L major viab 68*, DTT redox prof 7 and L major 1uM -17.
For CC(SC#N)C(=O)C12CC3CC(CC(C3)C1)C2 (stereo not given) the results were Diaphorase act 1, Diaphorase inh 5, G6PDH counter -6, PfGluPho inh -19, L major viab 63*, DTT redox prof -2 and L major 1uM 12.
For Cc1cc2c(cc1C)CSC(c1ccccc1O)SC2 the results were Diaphorase act 0.7, Diaphorase inh 27, G6PDH counter 0, PfGluPho inh 27, L major viab 97*, DTT redox prof 0 and L major 1uM -9.
For COc1ccc(OC)c(C(c2nnnn2C2CCCC2)N2CCc3ccccc3C2)c1 (stereo not given) the results were Diaphorase act 0.8, Diaphorase inh 23, G6PDH counter 3, PfGluPho inh 19, L major viab 88*, DTT redox prof 1 and L major 1uM 4.
For Cc1[nH]c2ccccc2c1C(c1ccccn1)N1CCC(C(N)=O)CC1 (stereo not given) the results were Diaphorase act 1.1, Diaphorase inh -11, G6PDH counter 9, PfGluPho inh 2, L major viab 60*, DTT redox prof 1 and L major 1uM 5.
For O=C/C(=C\Nc1ccccn1)c1nc2cc(Cl)ccc2o1 the results were Diaphorase act 0.9, Diaphorase inh 7, G6PDH counter 9, PfGluPho inh 0, L major viab 72*, DTT redox prof 3 and L major 1uM -1.
Screening O=S(=O)(c1ccc(Cl)cc1)n1nnc2ccccc21 returned Diaphorase act 1, Diaphorase inh 4, G6PDH counter 2, PfGluPho inh -5, L major viab -5 and DTT redox prof -4.
For Cc1cc(C)c2c(CC(=O)N(CCC#N)Cc3cccnc3)coc2c1 the results were Diaphorase act 0.7, Diaphorase inh 26, G6PDH counter -2, PfGluPho inh 0, L major viab 81*, DTT redox prof 3 and L major 1uM 9.
